In ChEMBL document CHEMBL3414458, “Discovery of novel 2,5-dioxoimidazolidine-based P2X(7) receptor antagonists as constrained analogues of KN62” (J Med Chem, 2015):
Activity calls are given as the source filed them. The rule behind the calls is not given here.

Columns and labels:
[1] = target: T1, P2X purinoceptor 7 (Mus musculus) (UniProt Q9Z1M0); test: Antagonist activity at P2X7 receptor in LPS-primed mouse J774.A1 cells assessed as inhibition of ATP-induced IL-1beta release after 30 mins by ELISA; type: cell-based
T1 sequence (whole entry): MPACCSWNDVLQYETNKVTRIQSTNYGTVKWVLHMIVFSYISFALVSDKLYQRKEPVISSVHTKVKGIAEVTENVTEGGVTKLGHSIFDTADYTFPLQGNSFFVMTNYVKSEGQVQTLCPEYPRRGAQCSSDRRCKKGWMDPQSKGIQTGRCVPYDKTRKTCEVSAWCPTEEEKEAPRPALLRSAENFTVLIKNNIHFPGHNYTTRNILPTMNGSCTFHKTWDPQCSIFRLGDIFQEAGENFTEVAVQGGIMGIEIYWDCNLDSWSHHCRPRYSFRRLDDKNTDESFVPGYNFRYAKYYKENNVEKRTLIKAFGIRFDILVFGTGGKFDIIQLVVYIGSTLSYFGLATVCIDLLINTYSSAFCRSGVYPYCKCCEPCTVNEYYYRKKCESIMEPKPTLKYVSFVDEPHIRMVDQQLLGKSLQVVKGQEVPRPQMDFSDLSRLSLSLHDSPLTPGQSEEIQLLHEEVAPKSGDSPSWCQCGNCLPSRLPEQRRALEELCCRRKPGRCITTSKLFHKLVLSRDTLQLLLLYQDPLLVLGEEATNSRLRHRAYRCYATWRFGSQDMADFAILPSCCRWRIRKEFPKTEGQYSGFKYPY
Method in brief: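 J774.A1 mouse cells stimulated with 5 mM ATP; IL-1β release measured, with IC50 taken from concentration-response data.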

[2] = target: T2, P2X purinoceptor 7 (Homo sapiens) (UniProt Q99572); test: Competitive antagonist activity at recombinant human P2X7 receptor expressed in HEK293 cells assessed as inhibition of BzATP-induced intracellular ethidium bromide uptake at 0.1 to 1 uM after 2 hrs by fluorescence assay in presence of BzATP; type: cell-based
T2 sequence (whole entry): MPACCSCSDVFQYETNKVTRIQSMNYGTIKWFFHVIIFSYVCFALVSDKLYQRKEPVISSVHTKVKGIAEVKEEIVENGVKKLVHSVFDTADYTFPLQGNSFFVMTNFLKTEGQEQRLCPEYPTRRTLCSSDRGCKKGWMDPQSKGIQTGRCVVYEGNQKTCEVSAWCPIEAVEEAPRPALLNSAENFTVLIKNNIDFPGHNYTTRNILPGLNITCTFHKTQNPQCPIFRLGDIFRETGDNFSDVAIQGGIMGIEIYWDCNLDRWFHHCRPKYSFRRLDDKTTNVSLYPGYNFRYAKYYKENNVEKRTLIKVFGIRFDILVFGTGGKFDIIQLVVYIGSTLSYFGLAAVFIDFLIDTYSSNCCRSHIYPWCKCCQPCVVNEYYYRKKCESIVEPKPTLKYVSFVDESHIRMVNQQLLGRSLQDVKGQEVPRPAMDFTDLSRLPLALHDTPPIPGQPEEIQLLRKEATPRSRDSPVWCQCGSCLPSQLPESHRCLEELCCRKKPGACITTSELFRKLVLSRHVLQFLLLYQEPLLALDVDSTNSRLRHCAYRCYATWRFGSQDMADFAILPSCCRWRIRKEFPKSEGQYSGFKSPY
Method in brief: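 HEK293 cells stably expressing recombinant human P2X7 were stimulated with BzATP, and ethidium ion accumulation was read as the measure of pore activity.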

[3] = target: T3, P2X purinoceptor 3 (Homo sapiens) (UniProt P56373); test: Antagonist activity at recombinant human P2X3 receptor overexpressed in Xenopus oocytes assessed as inhibition of ATP-induced ion current at 10 uM preincubated for 20 mins followed by ATP induction by two-electrode voltage clamping method relative to control; type: cell-based
T3 sequence (whole entry): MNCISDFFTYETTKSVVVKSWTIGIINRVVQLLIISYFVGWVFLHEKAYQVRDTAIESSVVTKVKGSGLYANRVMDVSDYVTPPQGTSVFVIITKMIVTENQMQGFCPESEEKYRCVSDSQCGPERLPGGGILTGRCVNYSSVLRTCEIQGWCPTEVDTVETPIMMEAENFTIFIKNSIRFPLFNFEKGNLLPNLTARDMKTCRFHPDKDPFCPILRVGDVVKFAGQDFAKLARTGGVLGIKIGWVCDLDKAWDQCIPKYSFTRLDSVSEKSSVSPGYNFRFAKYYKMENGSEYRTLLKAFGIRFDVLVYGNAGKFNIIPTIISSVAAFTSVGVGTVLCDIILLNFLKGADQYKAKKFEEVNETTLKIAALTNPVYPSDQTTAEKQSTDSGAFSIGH
Method in brief: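 Xenopus oocytes were microinjected with capped cRNA for human P2X3. Two-electrode voltage clamp recorded ion current evoked by 2 µM ATP. Test compound at 10 µM was scored as percent reduction of the ATP-induced current.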

[4] = system: Rattus norvegicus; test: Antiinflammatory activity in Sprague-Dawley rat assessed as decrease in carrageenan-induced paw edema at 10 mg/kg, ip preincubated for 1 hr followed by carrageenan challenge measured after 3 to 6 hrs by plethysmometer relative to control
[5] = system: Mus musculus; test: Downregulation of COX-2 expression in ankle tissue of CII-induced DBA/1J mouse arthritic model at 25 to 50 mg/kg, ip measured 10 days post second CII booster by immunoblot analysis; type: functional, organism-based

## O=C1NC(=O)N(C2CCN(C(=O)c3ccc(Cl)c(C(F)(F)F)c3)CC2)C1Cc1ccc(OS(=O)(=O)c2cccc3cnccc23)cc1 (racemic)
[1]
  inhibition: Dose-dependent effect
[2]
  inhibition: Active
[3]
  inhibition: 5.05%
[4]
  Activity: Active
[5]
  Activity: Active
